Variants at the floor of the assay were thinned out.
B1: tRNA (parent)
chain: GUUCCGUUGGCGUAAUGGUAACGCGUCUCCCUCCUAAGGAGAAGACUGCGGGUUCGAGUCCCGUACGGAACG

Variants of: B1
Experiment: yeast fitness relative to wild type (ratio to wild type); higher = fitter; tRNA-Arg(CCU), competitive growth, 37 C, YPD
Method in brief: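 For this measurement, the tRNA-Arg(CCU) gene was varied by chemical synthesis at a 3% per-site mutation rate across 69 sites, and each variant was placed at the native genomic locus in Saccharomyces cerevisiae. The pooled strains went through a 24-hour competition in YPD at 37°C in six parallel replicates, with amplicons from start and end populations read by 100-nucleotide paired-end sequencing. Darwinian fitness relative to wild type followed from the change in each genotype's frequency. Genotypes needed ≥ 100 starting reads, and estimates < 0.5 were set to 0.5.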

Point of comparison: GUUCCGUUGGCCUAAUGGUAACGCGUCUCCCUCCUAAAGAGAAGACUGCGGGUUCGAGUCCCGUACGGAACG, yeast fitness 0.687. Against it:
- GUUCCGUUGGCCUAAUGGUAACGCGUCUCCCUUCUAAGGAGCAGACUGCGGGUUCGAGUCCCGUACGGAACG — lower, ≤ 0.5
- GUUCCGUUGGCCUAAUGCUAACGCGUCUCCCUCCUAAGGAGAAGGCUGCGGGUUCGAGUCCCGUACGGAACG — lower, ≤ 0.5
- GUUCCGUUGGCCCAAUGGUCACGGGUCUCCCUCCUAAGCAGAAGACUGCGGGUUCGAGUCCCGUACGCAACG — lower, 0.511
- GUUCCGUUGGCCUAAAGGUAACGGGUCUCCCUCCUAAGGAGAAGACUGCGGGUUCGACUCGCGUACGGAACG — lower, ≤ 0.5
- GUUCCGUUGGCCUAAUGGUAACGCGUCUCCCGGCUAAGGAGAAGACUGCGGGUUCGAAUCCCGUACGGAACG — lower, ≤ 0.5
- GUUCCGUUGGCCUAAUGGUAACGCGUCUCCCUCCUAAGGAGAAGACUGUGGGUUCGAGUCCCGUACGGAUCG — higher, 0.692
- GUUCCGUUGGCCUAAUGGUAACGCGUCUCCCUCCUAAGGAGAAGACUGCGGGUUUGAGUCGCGUACGGAACG — lower, ≤ 0.5
- GUUCCGUUGGCCUAAUGGUAACCCGUCUCCCUCCUAAGGAGUACACUGCGGGUACGAGUCCCGUACGGAACG — lower, ≤ 0.5
- GUUCCGUUGGCCUAAUGGUAACGCGUCUCCCUCCUAAGGAGAAGACUGCGGGUUCGAGUACCGUACGGAACG — lower, 0.588
- GUUCCGUUGGCCUAAUGGUAACGCGUCUCCUUCCUAAGGAGAAGACUGCGGGUUCGAGUCCCGUCCGGUACG — lower, ≤ 0.5
- GUUCCGUUGGCCUAAUGGAAACGCGUGUCCCUCCUAAGGAGAAGACUGCGGGUUCGAGUCCAGUACGGAACG — lower, ≤ 0.5
- GUUCCGUUGGCCUAAUGGUAACGCGACUCCCUCCUAAGGAGAAGACUACGGGUUCCAGUCCCGUACGGAACG — lower, ≤ 0.5
- GUUCCGUUGGCCUAAUGGUAACGCGUCUCUCUCCUAAGGAGAAGACUGCGGGUUCGAGUCCCGUACGGAUCG — lower, ≤ 0.5
- GUUCCGUUGGCCUAAUGGUAACGCGUGUCCCUCCUAAGGAGAAGACUGCGGGUUCCAGUCCCGUACGGAACG — lower, ≤ 0.5
- GUUCCGUUGGCUUAAUGGUAACGCGUCUCCCUCCUAAGGAGAAGACUGCGGGUUCGCGUCCCGUACGGAACG — lower, ≤ 0.5
- GUUCCGUUGGCCUAAUGGUAACGCGUCUCCCUCCUAAGGAGAAGACAGCGGGUUCGAGUCCCGUACGGAGCG — lower, 0.554
- GUUCCGUUGGCCUAAUGGUAACGCGUCUCCCUCCUAAGGAGAAGAUUGGGGGUUCGAGUCCCGUACGGAUCG — lower, 0.526
- GUUCCGUUGGCCUAAUGGUAACCCGUCUCCCUCCUAAGGAGAAGUCUGCGGGUUCGAGUCCCGUACGGAACG — lower, 0.609
- GUUCCGUUGGCCUAAUGGUAACGCGUCUCCCUCUUAAGGAGAAGAAUGCGGGUUCGAGUCCCGUACGGAACG — lower, ≤ 0.5
- GUUCCGUUGGCCUAAUGGUAACGCGUAUCCCUCCUAAGGAGAAGACUGCGGGUUCCAGUCCCGUACGGAACG — higher, 0.702
- GUUCCGUUGGCCUAAUGGUAAUGCGUCUCCCUCCUAAGGCGAAGACUGCGGCUUCGAGUCCCGUACAGAACG — lower, ≤ 0.5
- GUUCCGUUGGCCUAAUGGUAACGCGUCUCCCGGCUAAGGAGAAGACUGCGGGUUCGAGUCCCGUACGCAACG — lower, ≤ 0.5
- GUUCCGUUGGCCUAAUGGUAACGCGUCUCCCUCCUAAGGAGAAGACUGCGGGUUCGAGACCCGUACGGCACG — lower, ≤ 0.5
- GUUCCGUUGGCCUAAUGGUAACGCGUCUCCCGGCUAAGGAGAAGACCGCGGGUUCGCGUCCCGUACGGAACG — lower, ≤ 0.5
- GUUCCGUUGGCCUAAUGGUAACGCGUCUUCCUCCUAAGGAGUAGACCGCGGGUUCGAGUCCUGUACGGAACG — lower, ≤ 0.5
- GUUCCGUUGGCCUAAAGGUACCGCGUCUCCCUCCUAAGGAGAAGACUGCGGGUUCGAGUCCCGUACGGAACG — lower, ≤ 0.5
- GUUCCGUUGGCCUAAUGGUAACGCGUCUCCCUCCUAAGGAGAAGACGGAGGGUUCGAGUCCCGUACGGUACG — lower, ≤ 0.5
- GUUCCGUUGGCCUAAAGGUAACGCGUCUCCCUCCUAAGGAGAAGACUGCGGGUUCGAGUGUCGUACGAAACG — lower, ≤ 0.5
- GUUCCGUUGGCCUAAUGGUAACGCGUCUCCCUCAUAAGGAGAAGACUGCGGGUUCGACUCCCGUUCGGCACG — lower, ≤ 0.5
- GUUCCGUUGGCUUAAUGGUAACGCGUCUCCCUCCUGAGGAGAAGACUGCGGGUUCGAGUCCCGUACGGAACG — higher, 0.758
- GUUCCGUUGGCCUAAUGCUAACGCGUCUCCCUCCUAAGGAGAAGACUGCGGGUUCGAGUCCCGUACUGAACG — lower, ≤ 0.5
- GUUCCGUUGGCUUAAUGGUAACGCGUCUCCCUCCUAAGAAGAAGACUGCGGGUUCGAGUCCCGUAGGGAACG — lower, ≤ 0.5
- GUUCCGUUGGCCUAAUGGUAACGUGUCUCCCUCCUAAGGAGAAGACUGCGGGUUCGAGUCCCGGACGGAACG — lower, ≤ 0.5
- GUUCCGUUGGCCUAAUGCUAACGCAUCUCCCUCCUAAGGAGAAGACUGCGGGUUCGAGUCCCGUAUGGAACG — lower, ≤ 0.5
- GUUCCGUUGGCCUAAUGGGCCCGCGUCUCCUUCCUAAGGAGAAGACUGCGGGUUCGAGUCACGUACGGAACG — lower, ≤ 0.5
- GUUCCGUUGGCCUAAUGGUAACGCGACUCCCUAGUAAGGAGAAGACUGCGGGUUCGAGUCCCGUACGGGACG — lower, ≤ 0.5
- GUUCCGUUGGCCUAAUCGUAACGCGUCUCCCUCCUAAGGAGAAGACUGCGGGUUCGAGUCCCGUACGGAACG — lower, 0.637
- GUUCCGUUGGCCUAAUGGUAACGCGUCUCCCUCCUAAGGAGAAGACUGCGGGUUCGAGUUCCGUACGGACCG — lower, ≤ 0.5
- GUUCCGUUGGCCUAAUGGUAACGCGUCUCCCUCCUAAGGAGAAGACUGCGGGAUCGAGUCCCGUACGGAACG — lower, 0.594
- GUUCCGUUGGCCUAAUGGCAACGCGUCUCCCUCCUAAGGAGAAGACUGCGGGUUCGAGUCCCGUACGGAACG — lower, 0.66
- GUUCCGUUGGCCUAAUGGUAACGCGUGUCCCUCCAAAGGAGAAGACUGCGGAUUCGGGUCCCGUACGGUUCG — lower, ≤ 0.5
- GUUCCGUUGGCCUAAUGGUAACGCGUCUCCCUCCUAAGGAGAAGACUGCGGGUUCGAGCACCGUACGGAACG — lower, ≤ 0.5
- GUUCCGUUGGCCUAAUGCUAACGCGUCUCCCUCCAAAGAAGAAGACUGCGGGAUCGAGUCCCGUACGGAACG — lower, ≤ 0.5
- GUUCCGUUGGCCUAAUGGUAACGCGUCUCCCUCCUAAGGAGAAGACUGCGGGUUGGAGUCCCGUACGGAACG — lower, 0.608
- GUUCCGUUGGCCUAAUGGUAACGCGUCUCCCUACUAAGGAGAAGACUGCGGGUUCGAGUCCCGUACGGAACG — lower, 0.682
- GUUCCGUUGGCCUAAUGGUAACGCGUCUCCCUCUUAAGGAGAAAACUGCGGAUUCGAGUCCCGUACGGAACG — lower, ≤ 0.5
- GUUCCGUUGGCCUAAUGGUAACGCGUCUCCCUCCUAAGGAGAACACUGCGGGUUCGAGUCCCGUAUGGAACG — lower, 0.573
- GUUCCGUUGGCCUAAUAGUAACGCGUCUCCCUCGUAAGGUGUAGACUGCGGGUUCGAGUCCCGUACCGAACG — lower, ≤ 0.5
- GUUCCGUUGGCCUAAUGGUAAUGCGUCUCCCUCCUAAGGAGAAGACUGCGGGUCCGAGUCCCGUACGGAACG — lower, 0.683
- GUUCCGUUGGCCCAAUGGUAACGCGACUCCCUAGUAAGGAGAAGACUGCGGGUUCGAGUCCCGUACGGAACG — lower, ≤ 0.5
- GUUCCGUUGGCCUAAUGGUAAUGCGUCUCCCUCCUAAGGAGAAGACUGCGGGUCCGAGUCUCGUACGGAACG — lower, 0.532
- GUUCCGUUGGCCUAAUGGUAACGCGUCUCCCUCCUAAGGAGAAGACUGCGGGUUCGAAUCCUGUACGGCACG — higher, 0.699
- GUUCCGUUGGCCUAAUGGUAACGCGUCUCACUCCUAAGGAGAAGACUACGGGUUGGAGUCCCGUACGGAACG — lower, 0.607
- GUUCCGUUGGCCUAAUGGUAACGCGUCUCCCUCCUAAGGAGAAGAAUGCGGGUUCGAGUCCCGUACGUAACG — lower, ≤ 0.5
- GUUCCGUUGGCCUAAUAGUUACGCGUCUCCCUCAUAAGGAGCAGACUACGGGUUCGAGUCCUGUACGGAACG — lower, ≤ 0.5
- GUUCCGUUGGCCUAAUGGUAACGCGUCUCCCGGCUAAGGAGAAGACUGCGGGUUCGAGUCCCGUACCGAACG — lower, ≤ 0.5
- GUUCCGUUGGCCAAAUGGUAACACGUCUCCCUCCUACGGAGAAGACUGCGGGUUCGAGUCUCGUACGGAACG — lower, 0.586
- GUUCCGUUGGCCUAAUGGUAACGCCUCUCCCUCCUAAGGAGAAGACUGCGGGUUCGAGUACCGUACGGUACG — lower, ≤ 0.5
- GUUCCGUUGGCCUAAUGGUAACGCGUAUCCCUCCUAAAGAGAAGACUGCGGGUUCGAGUCCCGUACGGAACG — lower, 0.584
- GUUCCGUUGGCCUAAUGGUAACGCGUCUCCCUCCUAAGGAGAAGACUGCGGGUACGAGUCCCGUCCGGAACG — lower, ≤ 0.5
- GUUCCGUUGGCCUAAUGGUAACGCGUCUGCCUCCUAAGGAGAAGACUGCGGGUUCGAGUCCCGUACGGAACG — lower, 0.58
- GUUCCGUUGGCCUAAUGGUAACGCGUCUCCAUCCUAAGGCGAAGACUGCGGGUUCGAGUCCUGUACGGAACG — lower, ≤ 0.5
- GUUCCGUUGGCCUAAUGGUAACGCAUCUCCCUCCUAAGGAGAAGACUGCGGGUUCGAGUCCCGUACGGAACG — higher, 0.848
- GUUCCGUUGGCCUAAUGGAAACGCGUGUCCCUCCUAAGGAGAAGACUGCGGGUUCGAGUCCCGUCCGGAACG — lower, 0.557
- GUUCCGUUGGCCUAAUGGUAACGGGUCUCCCUCCCAAGGAGAAGACUGCGGGUUCGAGUCCCGUACGGAACG — lower, ≤ 0.5
- GUUCCGUUGGCCUAAUGGUAACGCGUCUCCCUCGUAAGGAGAAGACUGCGGGUUCGAGUCCCGUACGGAACG — higher, 0.696
- GUUCCGUUGGCUUAGUGGUCACGGGUCUCCCUCCUAAGGAGAAGACUGCGGGUUCGAGUCCCGUACGGAACG — lower, ≤ 0.5
- GUUCCGUUGGCCUAAUAGUUACGCGUCUCCCUCCUAAGGAGAAGACUGCGGGUUCGAUUCCCGUACGGAACG — lower, ≤ 0.5
- GUUCCGUUGGCCUAAUGGUAACGUGUCUCCCUCCUAAGGAGAAGACUGCGGGUUCGAGUCCCGUACGGAACG — lower, 0.651
- GUUCCGUUGGCCUAAUGGUAACGUGUCUCCCUCCUAAGGAGAAGACUGUGGGUUUGAGUCCCGUACGCAACG — lower, ≤ 0.5
- GUUCCGUUGGCCUAAUGGUAAGGCCUCUCCCUCCUAAGGAGAAGACUACGGGUUCGAGUCCCGUACGGAACG — higher, 0.915
- GUUCCGUUGGCCUAAUGGUAACGCGUCUCCCUCCUAAGGAGAAGACUGCGGGUUCGAGUCCCCUACGGAACG — higher, 0.699
- GUUCCGUUGGCCUAAUGGUAACGCCUCUCCCUCCUAAGGAGAAGACUGCGGGUUCGAGUCCCGUAGGGAACG — lower, ≤ 0.5
- GUUCCGUUGGCCUAAUGGUAACGCGUCUCCCUCCUAAGGAGAAGACUGCGGGUUCGAGUCCCGUAAGGAACG — lower, 0.676

Source: the RNAGym collection of RNA variant scans (doi:10.1126/science.aae0568)
